Source: ChEMBL document CHEMBL4371006, “Discovery of N-[4-(Quinolin-4-yloxy)phenyl]benzenesulfonamides as Novel AXL Kinase Inhibitors” (J Med Chem, 2018)
The source made the active and inactive calls. The calls are words filed in the database; no cut-off is given here.

How the values were obtained:
[1] = Toxicity in SCID/beige mouse xenografted with human MDA-MB-231 cells assessed as body weight gain at 10 mg/kg, iv administered 3 times per week measured 3 times per week starting at day 12; type: organism-based; conditions: in vivo
MDA-MB-231 [2] = test: Antitumor activity against human MDA-MB-231 cells xenografted in mouse assessed as tumor growth inhibition at 10 mg/kg, iv administered 3 times per week measured 3 times per week starting at day 12; type: functional, organism-based
Summary of the method: (§1)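 Female SCID/Beige mice inoculated with 2 x 10^6 MDA-MB-231 cells in HBSS:Matrigel (1:1) into third mammary fat pad under ketamine/xylazine. Test agent 30 mg/kg ip twice daily (12 h apart) in PEG400/H2O 70:30, or paclitaxel 10 mg/kg iv three times weekly; 10 mice/group. Tumors measured three times weekly from day 12; lungs and lymph nodes excised, formalin-fixed, nodes H&E-scored (mean ± SEM).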

MDA-MB-231 [3] = test: Antimetastatic activity against human MDA-MB-231 cells xenografted in mouse assessed as reduction in lung metastasis at 10 mg/kg, iv administered 3 times per week measured 3 times per week starting at day 12 by hematoxylin and eosin staining based assay relative to control; type: functional; parameters: scale not given: the % may be the effect or the level left; summary of the method: as §1
MDA-MB-231 [4] = test: Antimetastatic activity against human MDA-MB-231 cells xenografted in mouse assessed as reduction in lymph node infiltrates at 10 mg/kg, iv administered 3 times per week measured 3 times per week starting at day 12 by hematoxylin and eosin staining based assay; type: functional, organism-based; summary of the method: as §1
[5] = Selectivity ratio of compound effect for anti-invasive activity against human MDA-MB-231 cells to IC50 for AXL (unknown origin) phosphorylation
MDA-MB-231 [6] = test: Antimigratory activity against human MDA-MB-231 cells after 3.5 hrs by microscopy based Boyden chamber assay; type: functional, cell-based; conditions: MDA-MB-231, 3.5 h
Summary of the method: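 Modified Boyden chamber: MDA-MB-231 cells plated in 0.1% FCS medium, migrating through 8 µm pore membrane toward 1% FCS chemoattractant for 3.5 h; transmigrated cells counted microscopically in at least 5 random fields per well.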

[7] = target: T1, Tyrosine-protein kinase receptor UFO (Homo sapiens, UniProt P30530); test: Inhibition of AXL (unknown origin) phosphorylation after 1 hr by ELISA
T1 sequence (P30530 whole entry): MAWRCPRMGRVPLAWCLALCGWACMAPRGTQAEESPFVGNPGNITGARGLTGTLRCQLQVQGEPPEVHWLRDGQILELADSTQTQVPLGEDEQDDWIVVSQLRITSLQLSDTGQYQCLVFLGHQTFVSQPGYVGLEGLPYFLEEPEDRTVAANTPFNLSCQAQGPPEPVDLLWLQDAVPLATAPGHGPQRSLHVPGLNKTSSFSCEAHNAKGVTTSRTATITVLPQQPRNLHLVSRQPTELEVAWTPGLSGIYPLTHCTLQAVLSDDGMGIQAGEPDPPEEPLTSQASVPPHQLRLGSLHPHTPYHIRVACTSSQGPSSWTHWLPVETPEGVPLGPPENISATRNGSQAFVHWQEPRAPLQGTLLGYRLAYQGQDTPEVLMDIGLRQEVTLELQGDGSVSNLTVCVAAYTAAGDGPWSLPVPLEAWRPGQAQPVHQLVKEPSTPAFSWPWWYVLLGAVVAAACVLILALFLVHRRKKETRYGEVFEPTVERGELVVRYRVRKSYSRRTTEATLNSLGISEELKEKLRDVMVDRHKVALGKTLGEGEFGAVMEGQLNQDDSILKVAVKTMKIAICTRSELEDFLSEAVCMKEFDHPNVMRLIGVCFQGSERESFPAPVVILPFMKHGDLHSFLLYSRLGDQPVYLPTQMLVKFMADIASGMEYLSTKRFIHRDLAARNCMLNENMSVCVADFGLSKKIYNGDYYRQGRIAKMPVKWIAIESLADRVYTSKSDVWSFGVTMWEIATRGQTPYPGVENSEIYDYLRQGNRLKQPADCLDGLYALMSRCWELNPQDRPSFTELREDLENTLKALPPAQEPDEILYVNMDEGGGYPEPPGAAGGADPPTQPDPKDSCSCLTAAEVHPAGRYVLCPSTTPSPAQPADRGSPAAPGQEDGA

[8] = target: T2, Epidermal growth factor receptor (Homo sapiens, UniProt P00533); test: Inhibition of wild type EGFR (unknown origin)
T2 sequence (P00533 whole entry): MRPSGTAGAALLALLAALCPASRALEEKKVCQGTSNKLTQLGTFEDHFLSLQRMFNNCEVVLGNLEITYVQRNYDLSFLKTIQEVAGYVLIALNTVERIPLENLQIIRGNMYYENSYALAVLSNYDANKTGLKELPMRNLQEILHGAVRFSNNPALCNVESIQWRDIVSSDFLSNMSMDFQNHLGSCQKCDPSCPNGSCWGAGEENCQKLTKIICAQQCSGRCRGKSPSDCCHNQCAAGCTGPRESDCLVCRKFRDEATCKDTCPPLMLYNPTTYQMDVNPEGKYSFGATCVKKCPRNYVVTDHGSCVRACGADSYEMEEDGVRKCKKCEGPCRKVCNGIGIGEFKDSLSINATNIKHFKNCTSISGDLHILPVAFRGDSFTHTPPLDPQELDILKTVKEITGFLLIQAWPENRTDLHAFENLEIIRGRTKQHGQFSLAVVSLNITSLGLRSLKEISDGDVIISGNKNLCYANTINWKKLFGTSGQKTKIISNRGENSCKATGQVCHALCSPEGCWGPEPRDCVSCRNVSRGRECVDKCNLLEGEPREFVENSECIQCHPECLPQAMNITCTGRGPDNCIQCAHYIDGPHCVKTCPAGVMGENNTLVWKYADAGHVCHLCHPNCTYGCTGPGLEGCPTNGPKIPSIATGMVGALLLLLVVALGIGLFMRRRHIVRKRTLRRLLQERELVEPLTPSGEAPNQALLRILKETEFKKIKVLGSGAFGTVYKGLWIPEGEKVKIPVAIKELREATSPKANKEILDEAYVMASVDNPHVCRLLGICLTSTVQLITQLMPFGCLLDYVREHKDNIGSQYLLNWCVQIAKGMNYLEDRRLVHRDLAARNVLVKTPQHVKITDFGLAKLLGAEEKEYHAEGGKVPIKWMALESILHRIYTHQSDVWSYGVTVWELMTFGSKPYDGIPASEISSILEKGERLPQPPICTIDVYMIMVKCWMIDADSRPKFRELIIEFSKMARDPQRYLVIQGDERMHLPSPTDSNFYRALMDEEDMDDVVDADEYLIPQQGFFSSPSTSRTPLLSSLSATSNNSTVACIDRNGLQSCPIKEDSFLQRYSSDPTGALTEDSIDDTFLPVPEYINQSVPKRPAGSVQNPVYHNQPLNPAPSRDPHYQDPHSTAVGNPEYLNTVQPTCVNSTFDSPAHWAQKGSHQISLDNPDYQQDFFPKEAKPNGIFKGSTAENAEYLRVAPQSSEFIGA

[9] = target: T3, Hepatocyte growth factor receptor (Homo sapiens, UniProt P08581); test: Inhibition of c-MET (unknown origin)
T3 sequence (P08581 whole entry): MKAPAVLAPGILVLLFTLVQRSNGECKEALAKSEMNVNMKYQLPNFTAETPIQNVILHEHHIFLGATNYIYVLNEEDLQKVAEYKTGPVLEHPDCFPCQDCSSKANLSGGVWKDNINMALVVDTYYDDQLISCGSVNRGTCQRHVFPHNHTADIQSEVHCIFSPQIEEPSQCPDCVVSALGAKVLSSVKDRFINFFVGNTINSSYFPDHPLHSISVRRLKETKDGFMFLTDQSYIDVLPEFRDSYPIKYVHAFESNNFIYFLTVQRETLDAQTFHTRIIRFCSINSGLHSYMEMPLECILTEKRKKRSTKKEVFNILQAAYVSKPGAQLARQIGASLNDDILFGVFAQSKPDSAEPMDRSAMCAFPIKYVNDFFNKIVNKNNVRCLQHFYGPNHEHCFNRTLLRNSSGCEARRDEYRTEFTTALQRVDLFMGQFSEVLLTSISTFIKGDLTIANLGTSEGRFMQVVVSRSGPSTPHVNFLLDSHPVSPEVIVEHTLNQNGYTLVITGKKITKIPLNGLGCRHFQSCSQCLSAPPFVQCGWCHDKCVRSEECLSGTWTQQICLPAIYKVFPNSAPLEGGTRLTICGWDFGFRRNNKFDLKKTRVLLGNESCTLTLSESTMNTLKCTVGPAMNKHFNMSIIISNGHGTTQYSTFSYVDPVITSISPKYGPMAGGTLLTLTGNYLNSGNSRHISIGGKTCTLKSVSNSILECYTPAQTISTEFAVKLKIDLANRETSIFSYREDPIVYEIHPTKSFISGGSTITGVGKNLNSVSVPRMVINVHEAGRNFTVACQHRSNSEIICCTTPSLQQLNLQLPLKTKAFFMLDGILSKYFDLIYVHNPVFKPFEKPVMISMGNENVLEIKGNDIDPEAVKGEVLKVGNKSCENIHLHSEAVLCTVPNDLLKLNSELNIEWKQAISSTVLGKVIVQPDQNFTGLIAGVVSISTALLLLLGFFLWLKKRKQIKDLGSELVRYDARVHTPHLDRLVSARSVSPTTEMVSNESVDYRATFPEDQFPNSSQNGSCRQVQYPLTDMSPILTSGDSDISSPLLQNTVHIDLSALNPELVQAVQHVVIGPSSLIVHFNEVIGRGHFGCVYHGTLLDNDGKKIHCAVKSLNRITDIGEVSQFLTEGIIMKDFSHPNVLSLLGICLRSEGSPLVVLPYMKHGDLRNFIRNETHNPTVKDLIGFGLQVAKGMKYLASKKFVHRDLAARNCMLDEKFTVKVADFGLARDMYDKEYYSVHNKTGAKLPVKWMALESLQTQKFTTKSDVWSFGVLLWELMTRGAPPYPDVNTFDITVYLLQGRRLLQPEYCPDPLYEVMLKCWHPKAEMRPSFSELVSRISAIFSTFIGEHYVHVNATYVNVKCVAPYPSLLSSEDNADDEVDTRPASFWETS

MDA-MB-231 [10] = test: Anti-invasive activity against human MDA-MB-231 cells up to 3 uM after 5 hrs by matrigel assay; type: functional, cell-based
Summary of the method: (§2)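 MDA-MB-231 cells (7000/well) seeded on polymerized 3 mg/mL Matrigel (set ≥16 h at 37°C) in serum-free medium; inhibitor added at seeding, aggregates forming over 5 h.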

[11] = target: T4, Proto-oncogene tyrosine-protein kinase Src (Homo sapiens, UniProt P12931); test: Inhibition of SRC (unknown origin)
T4 sequence (P12931 2-536 limits assumed): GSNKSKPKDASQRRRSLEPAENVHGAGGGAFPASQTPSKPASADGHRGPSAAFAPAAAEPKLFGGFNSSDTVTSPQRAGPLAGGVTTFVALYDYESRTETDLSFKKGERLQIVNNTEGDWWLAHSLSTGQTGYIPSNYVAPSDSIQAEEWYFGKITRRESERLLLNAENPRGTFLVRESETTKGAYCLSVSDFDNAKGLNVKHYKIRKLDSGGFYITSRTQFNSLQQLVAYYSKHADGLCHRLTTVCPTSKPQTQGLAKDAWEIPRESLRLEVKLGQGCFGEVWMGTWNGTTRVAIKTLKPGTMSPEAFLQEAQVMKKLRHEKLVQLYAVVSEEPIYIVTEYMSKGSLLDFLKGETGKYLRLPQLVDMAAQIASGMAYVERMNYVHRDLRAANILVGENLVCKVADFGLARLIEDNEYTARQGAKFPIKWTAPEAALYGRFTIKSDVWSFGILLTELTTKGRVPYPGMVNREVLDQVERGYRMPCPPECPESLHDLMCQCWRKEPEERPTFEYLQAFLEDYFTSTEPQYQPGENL

MDA-MB-231 [12] = test: Antimigratory activity against human MDA-MB-231 cells assessed as inhibition of large cell aggregate formation after 5 hrs by matrigel assay; type: functional, cell-based; conditions: MDA-MB-231, 5 h; summary of the method: as §2
[13] = target: T1, Tyrosine-protein kinase receptor UFO; test: Inhibition of AXL (unknown origin)
[14] = Ratio of IC50 for antimigratory activity against human MDA-MB-231 cells after 3.5 hrs by microscopy based Boyden chamber assay to IC50 for inhibition of AXL (unknown origin)
[15] = target: Platelet-derived growth factor receptor beta (Homo sapiens) (UniProt P09619); test: Binding affinity to wild-type human partial length PDGFRB (V582 to Y1009 residues) expressed in bacterial expression system assessed as residual binding level at 5 umol/L by Kinomescan method
[16] = target: Mast/stem cell growth factor receptor Kit (Homo sapiens) (UniProt P10721); test: Binding affinity to wild type human partial length c-KIT (I571 to D952 residues) expressed in bacterial expression system assessed as residual binding level at 5 umol/L by Kinomescan method
Mast/stem cell growth factor receptor Kit (Homo sapiens), sequence (P10721 whole entry, the tested form may be a part): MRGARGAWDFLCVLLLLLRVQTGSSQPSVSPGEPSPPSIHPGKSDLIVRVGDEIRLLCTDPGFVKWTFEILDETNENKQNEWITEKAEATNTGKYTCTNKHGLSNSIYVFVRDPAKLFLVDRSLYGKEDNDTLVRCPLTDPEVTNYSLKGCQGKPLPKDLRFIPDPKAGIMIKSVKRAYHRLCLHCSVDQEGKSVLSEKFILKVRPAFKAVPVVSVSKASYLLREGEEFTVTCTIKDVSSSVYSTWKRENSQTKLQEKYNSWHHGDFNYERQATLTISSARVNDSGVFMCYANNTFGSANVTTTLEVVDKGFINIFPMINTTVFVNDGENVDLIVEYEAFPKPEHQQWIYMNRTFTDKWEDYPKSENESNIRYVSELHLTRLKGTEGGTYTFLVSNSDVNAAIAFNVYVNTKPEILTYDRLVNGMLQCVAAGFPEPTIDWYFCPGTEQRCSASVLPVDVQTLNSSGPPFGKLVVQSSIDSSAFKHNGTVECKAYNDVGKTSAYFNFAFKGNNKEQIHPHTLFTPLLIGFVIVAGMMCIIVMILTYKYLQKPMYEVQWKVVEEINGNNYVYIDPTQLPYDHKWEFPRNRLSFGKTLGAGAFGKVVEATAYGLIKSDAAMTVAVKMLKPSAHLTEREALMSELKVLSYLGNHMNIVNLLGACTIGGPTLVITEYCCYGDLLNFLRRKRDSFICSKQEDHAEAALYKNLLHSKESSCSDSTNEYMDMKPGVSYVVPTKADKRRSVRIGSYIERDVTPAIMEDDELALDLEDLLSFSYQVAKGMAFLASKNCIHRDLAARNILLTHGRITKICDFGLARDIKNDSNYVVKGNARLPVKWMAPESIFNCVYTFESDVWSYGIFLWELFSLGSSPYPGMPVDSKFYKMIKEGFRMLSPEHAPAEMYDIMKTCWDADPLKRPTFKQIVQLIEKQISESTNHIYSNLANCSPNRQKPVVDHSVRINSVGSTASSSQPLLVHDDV

[17] = target: Macrophage colony-stimulating factor 1 receptor (Homo sapiens) (UniProt P07333); test: Binding affinity to wild-type human partial length CSF1R (I564 to S939 residues) expressed in bacterial expression system assessed as residual binding level at 5 umol/L by Kinomescan method
[18] = target: Protein-tyrosine kinase 6 (Homo sapiens) (UniProt Q13882); test: Binding affinity to wild-type human partial length BRK (L166 to T451 residues) expressed in bacterial expression system assessed as residual binding level at 5 umol/L by Kinomescan method
[19] = target: Serine/threonine-protein kinase 10 (Homo sapiens, UniProt O94804); test: Binding affinity to wild-type human partial length LOK (E16 to V314 residues) expressed in bacterial expression system assessed as residual binding level at 5 umol/L by Kinomescan method
[20] = target: Platelet-derived growth factor receptor alpha (Homo sapiens) (UniProt P16234); test: Binding affinity to wild-type human partial length PDGFRA (V575 to D1002 residues) expressed in mammalian expression system assessed as residual binding level at 5 umol/L by Kinomescan method
[21] = target: Tyrosine-protein kinase receptor UFO (Homo sapiens) (UniProt P30530); test: Binding affinity to wild-type human partial length AXL (R497 to Y821 residues) expressed in bacterial expression system assessed as residual binding level at 5 umol/L by Kinomescan method
[22] = target: T3, Hepatocyte growth factor receptor; test: Binding affinity to wild type human partial length c-MET (D1010 to S1367 residues) expressed in bacterial expression system assessed as residual binding level at 5 umol/L by Kinomescan method
[23] = target: Tyrosine-protein kinase Blk (Homo sapiens) (UniProt P51451); test: Binding affinity to wild-type human partial length BLK (G211 to L503 residues) expressed in bacterial expression system assessed as residual binding level at 5 umol/L by Kinomescan method
[24] = target: Tyrosine-protein kinase ABL1 (Homo sapiens) (UniProt P00519); test: Binding affinity to wild-type human phosphorylated ABL1 (S229 to K512 residues) expressed in mammalian expression system assessed as residual binding level at 5 umol/L by Kinomescan method
[25] = target: T4, Proto-oncogene tyrosine-protein kinase Src; test: Binding affinity to wild-type human partial length SRC (L240 to L536 residues) expressed in bacterial expression system assessed as residual binding level at 5 umol/L by Kinomescan method
[26] = target: Epithelial discoidin domain-containing receptor 1 (Homo sapiens) (UniProt Q08345); test: Binding affinity to wild-type human partial length DDR1 (R565 to V876 residues) expressed in bacterial expression system assessed as residual binding level at 5 umol/L by Kinomescan method
Epithelial discoidin domain-containing receptor 1 (Homo sapiens), sequence (Q08345 whole entry, the tested form may be a part): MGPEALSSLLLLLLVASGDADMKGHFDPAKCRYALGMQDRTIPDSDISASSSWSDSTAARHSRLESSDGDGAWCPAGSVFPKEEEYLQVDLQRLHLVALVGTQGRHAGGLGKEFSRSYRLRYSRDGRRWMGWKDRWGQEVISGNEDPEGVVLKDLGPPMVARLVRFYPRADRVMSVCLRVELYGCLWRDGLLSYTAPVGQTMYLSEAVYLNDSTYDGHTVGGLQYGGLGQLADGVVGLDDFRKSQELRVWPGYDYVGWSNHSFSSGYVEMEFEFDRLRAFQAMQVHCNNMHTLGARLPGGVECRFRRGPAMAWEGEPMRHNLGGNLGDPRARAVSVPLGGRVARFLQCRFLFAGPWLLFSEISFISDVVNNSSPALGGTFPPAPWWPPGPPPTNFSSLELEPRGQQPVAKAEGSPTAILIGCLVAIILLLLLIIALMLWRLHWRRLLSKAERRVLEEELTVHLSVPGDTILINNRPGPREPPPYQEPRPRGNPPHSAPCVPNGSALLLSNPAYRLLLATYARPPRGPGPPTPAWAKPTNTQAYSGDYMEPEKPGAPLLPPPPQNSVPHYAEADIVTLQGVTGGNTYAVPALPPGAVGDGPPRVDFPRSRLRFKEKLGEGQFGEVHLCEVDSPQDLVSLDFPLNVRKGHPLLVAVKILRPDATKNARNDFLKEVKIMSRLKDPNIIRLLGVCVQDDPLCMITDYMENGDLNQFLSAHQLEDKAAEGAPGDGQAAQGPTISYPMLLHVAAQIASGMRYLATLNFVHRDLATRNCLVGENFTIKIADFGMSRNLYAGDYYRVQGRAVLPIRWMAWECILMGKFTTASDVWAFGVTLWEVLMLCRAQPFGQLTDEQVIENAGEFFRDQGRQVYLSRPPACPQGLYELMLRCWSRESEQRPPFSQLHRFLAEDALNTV

[27] = target: Tyrosine-protein kinase Lck (Homo sapiens) (UniProt P06239); test: Binding affinity to wild-type human partial length LCK (R207 to P509 residues) expressed in bacterial expression system assessed as residual binding level at 5 umol/L by Kinomescan method
[28] = target: Receptor-interacting serine/threonine-protein kinase 2 (Homo sapiens, UniProt O43353); test: Binding affinity to wild-type human partial length RIPK2 (M1 to K310 residues) expressed in bacterial expression system assessed as residual binding level at 5 umol/L by Kinomescan method
[29] = target: T2, Epidermal growth factor receptor; test: Binding affinity to wild-type human partial length EGFR (R669 to V1011 residues) expressed in bacterial expression system assessed as residual binding level at 5 umol/L by Kinomescan method

CC(=O)O[C@H]1C(=O)[C@@]2(C)[C@H]([C@H](OC(=O)c3ccccc3)[C@]3(O)C[C@H](OC(=O)[C@H](O)[C@@H](NC(=O)c4ccccc4)c4ccccc4)C(C)=C1C3(C)C)[C@]1(OC(C)=O)CO[C@@H]1C[C@@H]2O [PACLITAXEL]
Activity [1]: Toxic | TGI (MDA-MB-231 [2]): Active | Activity (MDA-MB-231 [3]): 54.3% | Activity (MDA-MB-231 [4]): inactive

COc1cc2c(Oc3ccc(NS(=O)(=O)c4ccccc4OC(F)(F)F)cc3F)ccnc2cc1OCCCN1CCN(C)CC1
Selectivity ratio [5]: 2 - 6 | IC50 (MDA-MB-231 [6]): 4300 nM | IC50 [7]: 51 nM | IC50 [8]: 3080 nM | IC50 [9]: 1540 nM | inhibition (MDA-MB-231 [10]): Active | IC50 [11]: 1950 nM | IC50 (MDA-MB-231 [12]): 103 nM | IC50 [13]: 51 nM | Ratio IC50 [14]: >50

COc1cc2c(Oc3ccc(NS(=O)(=O)c4cc(F)ccc4F)cc3F)ccnc2cc1OCC(=O)N(C)C
IC50 [7]: > 1000 nM

COc1cc2c(Oc3ccc(NS(=O)(=O)c4ccccc4C(F)(F)F)cc3F)ccnc2cc1OCCCN1CCC(C)CC1
Activity [15]: Active | Activity [16]: Active | Activity [17]: Active | Activity [18]: Active | IC50 [8]: 592 nM | IC50 [9]: 609 nM | Activity [19]: Active | Activity [20]: Active | IC50 [11]: 1720 nM | Activity [21]: Active | Activity [22]: Active | Activity [23]: Active | Activity [24]: Active | Activity [25]: Active | Activity [26]: Active | Activity [27]: Active | Activity [28]: Active | Activity [29]: Active | IC50 [13]: 46 nM | Ratio IC50 [14]: >50

COc1cc2nccc(Oc3ccc(NS(=O)(=O)c4ccc(F)c(Cl)c4)c(F)c3)c2cc1OC
IC50 [7]: > 1000 nM

COc1cc2c(Oc3ccc(NS(=O)(=O)c4ccccc4C(F)(F)F)cc3F)ccnc2cc1OCCCN1CCOCC1
Activity [15]: Active | Activity [16]: Active | Activity [17]: Active | Activity [18]: Active | IC50 [7]: 21 nM | IC50 [8]: 650 nM | IC50 [9]: 338 nM | Activity [19]: Active | Activity [20]: Active | IC50 [11]: 995 nM | Activity [21]: Active | Activity [22]: Active | Activity [23]: Active | Activity [24]: Active | Activity [25]: Active | Activity [26]: Active | Activity [27]: Active | Activity [28]: Active | Activity [29]: Active | IC50 [13]: 21 nM | Ratio IC50 [14]: >50

COc1cc2nccc(Oc3ccc(NS(=O)(=O)c4c(F)cccc4F)c(F)c3)c2cc1OC
IC50 [7]: > 1000 nM
